Activity calls are given as the source filed them. The calls are words filed in the database; no cut-off is given here.
Columns and labels:
[1] = target: T1, Prolyl endopeptidase FAP (Homo sapiens, UniProt Q12884); test: (§1) Prodrug activation assessed as recombinant human FAP-alpha mediated (S)-((3S,5R,8R,9S,10S,11S,13R,14S,17R)-11,14-dihydroxy-10,13-dimethyl-12-oxo-17-(2-oxo-2H-pyran-5-yl)hexadecahydro-1H-cyclopenta[a]phenanthren-3-yl) 2-aminopropanoate formation […] after 90 mins by UPLC-MS/MS analysis; settings: 1.5 h
T1 sequence (Q12884 whole entry): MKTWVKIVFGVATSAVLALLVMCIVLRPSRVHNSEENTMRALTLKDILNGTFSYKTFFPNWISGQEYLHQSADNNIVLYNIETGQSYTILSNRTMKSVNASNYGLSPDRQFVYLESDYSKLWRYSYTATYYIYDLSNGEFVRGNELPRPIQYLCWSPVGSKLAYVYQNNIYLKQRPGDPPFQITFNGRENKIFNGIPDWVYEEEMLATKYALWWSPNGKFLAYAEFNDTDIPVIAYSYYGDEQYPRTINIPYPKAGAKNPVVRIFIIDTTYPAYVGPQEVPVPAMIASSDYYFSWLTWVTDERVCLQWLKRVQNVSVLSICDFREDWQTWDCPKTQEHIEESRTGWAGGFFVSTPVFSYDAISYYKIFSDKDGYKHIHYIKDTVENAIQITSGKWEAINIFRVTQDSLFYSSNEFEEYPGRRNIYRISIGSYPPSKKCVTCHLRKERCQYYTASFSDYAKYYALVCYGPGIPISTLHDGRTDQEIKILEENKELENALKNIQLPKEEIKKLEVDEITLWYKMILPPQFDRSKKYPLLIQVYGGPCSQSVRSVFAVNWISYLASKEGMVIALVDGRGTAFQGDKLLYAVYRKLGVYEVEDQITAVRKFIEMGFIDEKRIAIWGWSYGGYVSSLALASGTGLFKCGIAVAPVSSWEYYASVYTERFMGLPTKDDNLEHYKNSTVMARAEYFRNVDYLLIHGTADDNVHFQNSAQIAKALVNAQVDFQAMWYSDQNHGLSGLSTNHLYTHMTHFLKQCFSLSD
Procedure, shortened: (§2)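 Prodrug at 0.625–40 μmol/L incubated with rhFAPα at 0.45 μg/mL and internal standard in 0.2 mL PBS, pH 7.4, at 37 °C for 90 min. Quenched with MeCN and spun at 18 000g for 15 min; product measured by UPLC-MS/MS. S50 and Vmax fitted with an allosteric sigmoidal model; CLint = Vmax/S50. Three independent experiments.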

[2] = target: T1, Prolyl endopeptidase FAP; test: as §1, with “2-amino-3-methylbutanoate” for “2-aminopropanoate”; settings: 1.5 h; procedure, shortened: as §2
[3] = system: MDA-MB-435; test: Antiproliferative activity against wild type human MDA-MB-435 cells expressing FAP-alpha incubated for 48 hrs by MTT assay; format: functional, cell-based; settings: MDA-MB-435, 48 h
Procedure, shortened: (§3)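 Cells grown in DMEM with 10% FBS and 1% penicillin-streptomycin at 37 °C, 5% CO2; 10% heat-inactivated FBS used during cytotoxicity testing to exclude serum FAP activity. Viability read by MTT; IC50 as mean ± SEM of at least three independent experiments. Transfected lines were made from MDA-MB-231 with human FAPα plasmid or empty pCMV6-Entry vector and checked by Western blot at 48 h.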

[4] = Cytotoxicity in BMSC (unknown origin) assessed as cell viability at 1000 nmol/L after 72 hrs by MTT assay; format: cell-based; settings: unidentified, 1 µM
[5] = system: MDA-MB-231; test: Antiproliferative activity against human MDA-MB-231 cells assessed as decrease in cell viability at 62.5 to 500 nmol/L after 72 hrs by MTT assay; format: functional, cell-based
[6] = system: MDA-MB-231; test: Antiproliferative activity against human MDA-MB-231 cells transfected with human FAP-alpha incubated for 48 hrs by MTT assay; format: functional, cell-based; settings: MDA-MB-231, 48 h; procedure, shortened: as §3
[7] = system: MCF7; test: Antiproliferative activity against FAP-alpha deficient human MCF7 cells incubated for 48 hrs by MTT assay; format: functional, cell-based; settings: MCF7, 48 h; procedure, shortened: as §3
[8] = system: MDA-MB-231; test: Antiproliferative activity against FAP-alpha deficient human MDA-MB-231 cells incubated for 48 hrs by MTT assay; format: functional, cell-based; settings: MDA-MB-231, 48 h; procedure, shortened: as §3
[9] = system: MDA-MB-231; test: Antiproliferative activity against human MDA-MB-231 cells transfected with pCMV6 incubated for 48 hrs by MTT assay; format: functional, cell-based; settings: MDA-MB-231, 48 h; procedure, shortened: as §3

C[C@H](NC(=O)[C@@H]1CCCN1C(=O)CNC(=O)OCc1ccccc1)C(=O)O[C@H]1CC[C@@]2(C)[C@H](CC[C@@H]3[C@@H]2[C@H](O)C(=O)[C@]2(C)[C@@H](c4ccc(=O)oc4)CC[C@]32O)C1 showed a CL [1] of 23240 µL/min/mg.
CC(C)[C@H](NC(=O)[C@@H]1CCCN1C(=O)CNC(=O)OCc1ccccc1)C(=O)O[C@H]1CC[C@@]2(C)[C@H](CC[C@@H]3[C@@H]2[C@H](O)C(=O)[C@]2(C)[C@@H](c4ccc(=O)oc4)CC[C@]32O)C1 showed a CL [2] of 1270 µL/min/mg.
In the case of C[C@]12CC[C@H](OC(=O)[C@@H](N)Cc3c[nH]c4ccccc34)C[C@H]1CC[C@@H]1[C@@H]2[C@H](O)C(=O)[C@]2(C)[C@@H](c3ccc(=O)oc3)CC[C@]12O, the IC50 [3] is reported as 10 nM, the Activity [4] is reported as “Non-Toxic” and the Activity [5] is reported as “Active”. The IC50 [6] was 7.19 nM, the IC50 [7] was 1.06 nM and the IC50 [8] was 4.81 nM. For the same compound, the IC50 [9] was 5.19 nM.
